Compound activity (PubChem)
Yeast growth inh: chemicals that inhibit yeast BB579 growth in restrictive medium (lifespan-shortening candidates) | AID 804 | inhibition, % at 10 µM | 140,000 compounds, 0.51% hits | S. cerevisiae BB579 growth, OD615, 48 h;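 active means inhibition above a set limit, 3 SD over the mean compound inhibition, cut at about 44% in these data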
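System: Saccharomyces cerevisiae DeaD strain BB579, replicative lifespan model yeast. Buffer or medium: restrictive glucose-based CSMM-D medium. Doses: one dose, 10 µM compound with 0.25% DMSO. Timing: 4 h preincubation and 48 h exposure at 30 °C. Detection: turbidity as optical density at 615 nm. Benchmarks: amphotericin B 10 µg/mL, positive.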
WT yeast gro inh: growth inhibition of WT yeast, mitochondrial fusion screen. mitochondrial fusion phenotypic screen, WT strain. inhibition, % at 10 µM. 190,000 compounds, 2.1% hits; in the data active means inhibition above about 58%; tested in S. cerevisiae
Yeast lifespan up: extends the lifespan of yeast; inhibition of the nicotinamide effect, % at 10 µM; 130,000 compounds, 0.68% hits; S. cerevisiae growth with nicotinamide, OD615; deaD strain in restrictive glucose medium;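 active means inhibition above a set limit, placed 3 SD over the median of all compounds, cut at about 26% in these data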;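 further: 0% = nicotinamide-treated wells and 100% = cells grown without nicotinamide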
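Material: Modified budding yeast, DeaD strain | Medium: Restrictive glucose medium | Probe or stimulus: 1.5 mM nicotinamide | Dosing: Single dose 10 µM compound, 0.25% DMSO | Times: 48 h at 30 °C | Technique: OD615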
Cl transport mod: KCC2 (human) Cl- transport modulation; Q9H2X9; KCC2 cells, thallium flux FluoZin-2 fluorescence; B-score of Tl+ flux slope (higher = more flux/activation; lower = inhibition) at 10 µM; 190,000 compounds, 2.2% hits; AID 1456;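 active means thallium flux slope and its plate-corrected score both differing from the plate sample mean at a set confidence after two filtering rounds, in either direction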;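 further: slope of fluorescence scaled to starting intensity during 10 to 20 s after thallium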
RAM network inh: inhibitors of the yeast RAM network | 190,000 compounds, 1.8% hits | AID 868 | S. cerevisiae dse1pr::URA3 reporter, 5-FOA growth OD615, 2 d; analog-sensitive cbk1-as2 kinase mutant strain | inhibition, % at 50 µM;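 active means inhibition above a set limit, 3 SD over mean compound inhibition, cut at about 8.4% in these data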;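 further: 0% = DMSO-only wells with no growth and 100% = 10 µM 1-NA-PP1 full growth; inhibition rescues growth on 5-FOA so higher OD means more RAM inhibition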
KCC2 secondary: confirmation of human KCC2 transport modulators; HEK293-KCC2, thallium flux, FluoZin2 fluorescence; stronger effect = higher value; AID 1713; normalised thallium flux (F/F0 slope) at 10 µM; 3,700 compounds, 15% hits; shares compounds with Cl transport mod;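 active means thallium flux slope above the same plate's solvent-only control mean plus 3 SD; inconclusive means the two replicate wells disagree; inactive means no significant difference from solvent-only control wells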
KCC2 bumet counter: thallium flux persisting under bumetanide in KCC2 cells, counter-screen secondary assay; 3,700 compounds, 49% hits; normalized thallium flux at 10 µM; shares compounds with Cl transport mod; HEK293-KCC2 + bumetanide/ouabain, thallium flux FluoZin2; stronger effect = higher value;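 active means thallium entry rate above the same plate's blocked-transporter control wells by more than 3 SD; inconclusive means the two repeat wells disagree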;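 further: raw slope of fluorescence over initial fluorescence between 10 and 20 s after thallium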
KCC2 sec2: confirmation of human KCC2 transport modulators. shares compounds with Cl transport mod. HEK293-KCC2, thallium flux FluoZin2 fluorescence; actives lie on both sides; F/F0 rise rate, 10–20 s post-thallium. normalized thallium flux at 10 µM. 3,700 compounds, 23% hits;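 active means thallium flux slope more than 3 SD above or below the plate's solvent-only control mean, mostly below; inconclusive means the two repeat wells disagreed; inactive means no significant shift from solvent-only controls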;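 further: raw slope with 0.1% DMSO as baseline and bumetanide as block control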
HEK293 Tl flux: parental HEK flux effect, counter-screen. thallium flux rate (normalised fluorescence) at 10 µM. HEK293 parental cells, thallium flux FluoZin2, ouabain; baseline-ratio fluorescence slope, 10–20 s after thallium. shares compounds with Cl transport mod. 3,700 compounds, 46% hits;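 active means thallium flux rate significantly above the same plate's solvent-only control wells, beyond their mean plus 3 SD; inconclusive means the two replicate wells gave conflicting results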
KCC2 retest ouab: modulates human KCC2 on retest with ouabain; shares compounds with Cl transport mod; HEK293-KCC2, thallium flux FluoZin2 fluorescence; bidirectional: low = inhibitor, high = activator; raw Tl+ flux slope (below DMSO = inhibition, above = activation) at 10 µM; 3,700 compounds, 48% hits;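 active means thallium flux slope beyond 3 SD from same-plate DMSO control mean in most replicates, usually higher, sometimes lower; inconclusive means repeat tests gave conflicting results; inactive means no significant difference from controls in most replicates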;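 further: slope of initial-normalized fluorescence between seconds 10 and 20 after thallium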
HEK counter2: acts in parental HEK cells, second KCC2 counter-screen | shares compounds with Cl transport mod | 3,700 compounds, 33% hits | HEK293 parental, thallium flux FluoZin-2 fluorescence slope | AID 1718 | thallium flux slope at 10 µM;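 active means thallium flux slope above the same plate's solvent-control mean plus 3 SD in both duplicate wells; inconclusive means duplicate wells that disagreed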;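 further: run without ouabain in cells lacking the KCC2 cotransporter; slope of fluorescence scaled to its starting value between 10 and 20 s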
An asterisk follows results filed as active; ? = inconclusive; nt = not tested or not shown. Rows were chosen to be rich in hits. Some 5.5% of all compounds tested hit in one or more screens of this group.

SMILES | Yeast growth inh | WT yeast gro inh | Yeast lifespan up | Cl transport mod | RAM network inh | KCC2 secondary | KCC2 bumet counter | KCC2 sec2 | HEK293 Tl flux | KCC2 retest ouab | HEK counter2
COc1ccc(NC(=S)Nc2ccccc2)c(OC)c1 | nt | -7 | nt | 0.53 | -1 | nt | nt | nt | nt | nt | nt
CC(=O)c1cc(CN2CCN(C3CCCCC3)C(CCO)C2)cs1 (stereo not drawn) | nt | 0 | nt | -0.53 | 2 | nt | nt | nt | nt | nt | nt
Oc1csc(Cc2nc(-c3ccccc3F)cs2)n1 | nt | 18 | nt | 0.89 | 6 | nt | nt | nt | nt | nt | nt
CCc1ccccc1NC(=S)N(CCc1ccncc1)C(C)C | nt | 6 | nt | 0.52 | 2 | nt | nt | nt | nt | nt | nt
Cc1ccccc1C(=O)N1CCC(C(=O)N2CCN(S(=O)(=O)c3ccccc3F)CC2)CC1 | nt | 13 | nt | 0.089 | 2 | nt | nt | nt | nt | nt | nt
CCOC(=O)NC(=O)CSc1ccc(C)cc1C | nt | 0 | nt | 2.9* | -1 | 0.0093 | 0.0063 | 0.033 | ? | 0.017 | 0.011
O=C(O)CC/C(=C\c1ccc(Cl)c([N+](=O)[O-])c1)c1nc2ccccc2s1 | -23 | -35 | 9 | -7.1* | 11* | 0.0072 | 0.0072 | ? | 0.0058* | ? | 0.009
Cc1ccc(NC(=S)N2CCCC(c3nc4ccccc4[nH]3)C2)cc1 (stereo not drawn) | nt | 20 | nt | 0.47 | 0 | nt | nt | nt | nt | nt | nt
CCOC(=O)C1(Cc2ccccc2)CCN(Cc2ccc3cc(NC(C)=O)ccc3n2)CC1 | nt | 6 | nt | -0.0053 | 1 | nt | nt | nt | nt | nt | nt
CCOC(=O)c1cc(C#N)c(N2CCN(c3ccc(OC)cc3)CC2)[nH]c1=O | nt | -5 | nt | -0.018 | 0 | nt | nt | nt | nt | nt | nt
Cc1ccc(-c2csc3nc(C)n(N)c(=O)c23)o1 | 2 | -5 | -13 | -0.033 | 2 | nt | nt | nt | nt | nt | nt
C(=N\Nc1nc(-c2ccccc2)cs1)/c1cccnc1 | -18 | 33 | -8 | -3.6* | 0 | 0.0056 | 0.0051 | 0.025* | 0.0072 | 0.016* | 0.01
COc1cccc(Nc2n[nH]c(=S)s2)c1 | -4 | -9 | -6 | -6.8* | -1 | 0.0062 | 0.0044 | 0.021* | 0.0068 | 0.011* | 0.0093
CCCS(=O)(=O)N1CCC(C(=O)N2CCC(Cc3ccccc3)CC2)CC1 | -11 | 1 | -5 | nt | 0 | 0.0076 | 0.0066 | 0.029 | 0.0075 | 0.028* | 0.01
O=C(/C=C/c1ccc(F)cc1)NC(=S)N1CCN(Cc2ccccc2)CC1 | nt | nt | nt | 40* | nt | 0.0063 | 0.042* | 0.032 | 0.03* | 0.031* | 0.026*
CCOC(=O)C1CC=C(Cl)CC1C(=O)Nc1nccs1 (stereo not drawn) | -9 | -5 | -14 | -0.99 | 1 | nt | nt | nt | nt | nt | nt
COc1cccc(OCC(=O)NNC(=S)Nc2ccc(Cl)cc2Cl)c1 | nt | 9 | nt | 5.5* | 8 | 0.0074 | 0.015* | 0.028 | 0.014* | ? | 0.014*
CC(=O)c1sc(-c2ccccc2)cc1N | nt | nt | nt | 0.25 | nt | nt | nt | nt | nt | nt | nt
CCc1cc2c(SCC(=O)C(C#N)=C3N(C)c4ccccc4N3C)ncnc2s1 | -31 | 17 | -22 | nt | 9.0* | 0.0079 | 0.0095* | 0.03 | 0.007 | 0.015 | 0.0098
Cc1ccc(/C=C2\S/C(=N/S(=O)(=O)c3cccs3)NC2=O)cc1 | nt | nt | nt | 5.7* | nt | 0.0067 | 0.016* | 0.03 | 0.014* | ? | 0.016*
COc1ccc(NC(=O)C2CC(=O)N/C(=N/NC(=O)c3ccc(Cl)cc3)S2)cc1 (stereo not drawn) | nt | nt | nt | 0.7 | nt | nt | nt | nt | nt | nt | nt
NN/C(=C\[N+](=O)[O-])Nc1ccccc1 | nt | -5 | nt | -0.69 | -1 | nt | nt | nt | nt | nt | nt
Cc1ccc(-c2noc(CSc3nnnn3C3CCCCC3)n2)cc1 | -5 | 40 | -7 | 0.045 | 7 | nt | nt | nt | nt | nt | nt
Cc1cc(NC(=O)c2ccc(S(=O)(=O)N3CCCC3)cc2)nc2c1c(=O)oc1ccccc12 | -42 | -4 | -8 | nt | 2 | 0.0092 | 0.007 | 0.03 | 0.0079 | 0.019 | ?
CCc1ccc(Nc2nnc(SCC(=O)NCCN3C(=O)CSC3=O)s2)cc1 | -6 | 2 | 0 | -3.7* | 3 | 0.007 | 0.0053 | 0.03 | 0.0067 | ? | 0.0094
O=C(Nc1c(C(=O)Nc2ccccc2)cnn1-c1ccccc1)c1ccco1 | -18 | -4 | -13 | nt | 6 | nt | nt | nt | nt | nt | nt
O=C(Nn1c(O)c(C=C2N=c3ccccc3=N2)sc1=S)c1ccccc1Cl | 0 | -9 | -3 | -4.4* | 3 | 0.017 | 0.0048 | 0.02* | 0.0077 | 0.014 | 0.012
CN(NS(=O)(=O)c1ccc(Cl)cc1)c1nc(C(F)(F)F)nc2ccccc12 | nt | 54 | nt | -2.9* | -1 | 0.0065 | 0.0055 | 0.029 | ? | 0.018 | 0.01
COc1cc(C2c3c(oc4ccccc4c3=O)C(=O)N2c2nccs2)ccc1O (stereo not drawn) | nt | nt | nt | 0.43 | nt | nt | nt | nt | nt | nt | nt
Cc1ccc(C)c(S(=O)(=O)NC(C)C(=O)Nc2ccc(-c3nc4ccccc4s3)cc2)c1 (stereo not drawn) | -19 | -3 | -7 | 4.8* | 2 | 0.017 | 0.0059* | 0.03 | ? | 0.017 | 0.011
